In the library only some 1.6% were active in any assay of this set; here they are far more common.
SR-BI DiI inh = inhibitors of SR-BI mediated HDL lipid uptake, primary screen, ldlA[mSR-BI] cells, fluorescence, single point | Scavenger receptor class B member 1 (Mus musculus), Q61009 | ldlA[mSR-BI] CHO cells, DiI-HDL uptake fluorescence, 3 h | inhibition, % at 12.5 µM | 320,000 tested, 0.96% active | AID 488896, 2010;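 active = mean replicate inhibition of at least 70% and a set share of replicates each scoring 70 or more; inconclusive = meets just one of the two criteria; inactive = fails both criteria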;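 also: 0% = median of neutral control wells and 100% = median of positive control wells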
Target sequence (Q61009 whole entry, looked up): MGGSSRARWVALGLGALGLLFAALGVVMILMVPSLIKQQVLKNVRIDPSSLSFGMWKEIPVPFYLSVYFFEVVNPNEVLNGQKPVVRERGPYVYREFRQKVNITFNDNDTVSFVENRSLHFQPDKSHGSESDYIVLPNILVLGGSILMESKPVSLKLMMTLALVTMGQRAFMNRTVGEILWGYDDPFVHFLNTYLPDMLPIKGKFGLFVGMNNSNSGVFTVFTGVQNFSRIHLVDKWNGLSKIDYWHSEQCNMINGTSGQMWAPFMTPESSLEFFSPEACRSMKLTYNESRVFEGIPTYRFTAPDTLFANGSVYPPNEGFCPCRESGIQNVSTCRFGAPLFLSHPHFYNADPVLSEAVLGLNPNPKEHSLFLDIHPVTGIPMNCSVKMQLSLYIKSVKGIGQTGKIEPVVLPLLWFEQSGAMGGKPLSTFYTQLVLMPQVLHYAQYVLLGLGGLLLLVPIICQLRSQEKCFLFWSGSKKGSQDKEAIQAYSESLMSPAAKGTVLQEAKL
Vif inh = HIV Vif self-association inhibitors, primary screen, imaging, HEK293T, single point | HEK293T cells, Vif self-association by quenched fluorescence, 24 h | inhibition, % at 7.49 µM | 340,000 tested, 0.35% active; in the data active = inhibition above about 50%, passing the limit was not always enough; inconclusive = no clear call, values can overlap the other calls; inactive = below about 31%
TAG inh = inhibitors of triacylglycerol accumulation, primary screen, cell-based, uHTS, fluorescence, H9c2 | H9c2 cells, Nile Red lipid (TAG) fluorescence; cells loaded with 200 µM oleic acid | inhibition, % at 12.5 µM | 230,000 tested, 0.66% active | AID 651582, 2012;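 active = pattern-corrected inhibition of lipid staining of at least 50% with the nuclear-stain viability signal not falling by more than 50%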;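 also: 0% = DMSO wells and 100% = triacsin C control wells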
Bfl-1 A1 inh = caspase 3/7 activation in MEF A1-2A-BIM cells, primary screen, A1 inhibitor project, cell-based, luminescence, HTS; Caspase-Glo 3/7 luminescence, 3 h; percent of clofoctol response, vehicle zero; caspase activation, % (no concentration beside the values); 330,000 tested, 0.066% active; AID 2462, 2010;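 active = over half of replicate activation scores above 10%, or exactly half above 10 with the replicate mean above 10; inconclusive = replicate mean below 10 yet half the replicates above 10; inactive = over half of replicates below 10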
SR-BI uptake up = activators of SR-BI mediated DiI-HDL uptake, primary screen, ldlA[mSR-BI] CHO cells, DiI fluorescence. activation, % at 12.5 µM. AID 504775, 2011. 320,000 tested, 0.096% active. 3 h; 100 = double the neutral-control signal;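 active = mean replicate activation of at least 60% and every replicate at or above 60%; inconclusive = mean or all-replicate condition met, but not both; inactive = mean below 60% and not all replicates reaching 60%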;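 also: 0% = median plate neutral-control signal and 100% = twice that signal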
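material = CHO ldlA[mSR-BI] cells | medium = Ham's F12 with 0.5% BSA, HEPES 25 mM, pH 7.4 | reagent = fluorescent DiI-HDL, 10 µg/mL final | compound dosing = single-point compound dose | incubation = 3 h, 37 °C | measured by = bottom-read fluorescence, 550/595 nm | measure = HDL uptake via cellular fluorescence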
TAG conf = triacylglycerol accumulation inhibitors, retest, confirmation, cell-based, single concentration, Nile Red fluorescence, H9c2; shares compounds with TAG inh; H9c2 lipid accumulation; cells loaded with 200 µM oleic acid; inhibition, % at 12.5 µM; 990 tested, 71% active;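 active = mean inhibition across replicates of 40% or more; inactive = mean inhibition below 40%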;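 also: plate controls were DMSO only wells for no effect and Triacsin C treated wells for full effect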
* hit, by the source's call; ? = inconclusive; . = no result shown.

SMILES	SR-BI DiI inh	Vif inh	TAG inh	Bfl-1 A1 inh	SR-BI uptake up	TAG conf
CCOC(=O)c1c(NC(=O)CSc2nc3nc(C)cc(C)n3n2)sc(CC)c1C	7	-5	5	2	-7	.
COc1cc(-c2coc3c(C(=O)NCc4ccc(C(F)(F)F)cc4)cccc23)ccc1O	.	-8	54*	.	.	27
CC(C)(C)OC(=O)NCCCCCO	-6	3	1	0	6	.
Cc1ccccc1NC(=O)CCN1CCc2ccccc2C1	3	-3	-12	0	-3	.
COc1cc(C#Cc2c(-c3cncn3C)n(C)c3ccc(-c4cc(OC)c(OC)c(OC)c4)cc23)cc(OC)c1	8	2	61*	-1	7	77*
Cc1nc(C(=O)Nc2ccccc2Cl)cc2c1[nH]c1ccccc12	?	-6	75*	1	-55	55*
CCC(C)(C)NC(=O)C(c1ccc(OC)cc1)N(Cc1cccs1)C(=O)CCC(=O)Nc1cc(C)on1 (configuration not stated)	-10	.	72*	0	10	68*
COc1ccc2cc3cc(C(=O)NCCc4ccc(OC)c(OC)c4)oc3nc2c1	38	-41	67*	-1	-38	44*
COc1cc(C2C3=C(COC3=O)Oc3cc4c(cc32)OCO4)ccc1O (configuration not stated)	2	-2	55*	.	-2	71*
CC(C)N(C#N)c1nc(N2CCOCC2)nc(N2CCOCC2)n1	-7	-4	51*	2	7	32
CC1(C)Cc2c(C#N)c(SCC(=O)c3ccccc3)nc(N3CCOCC3)c2CS1	21	-5	51*	-2	-21	59*
CCOC(=O)N1CCN(C(=O)c2cnn3c(C(F)F)cc(-c4ccc(C)cc4)nc23)CC1	66	9	5	0	-66	.
Cc1cc(C)n(CCCNC(=O)c2ccc(C)c(S(=O)(=O)N3CCOCC3)c2)n1	-6	-1	8	0	6	.
Nc1sc2c([n+]1CCCS(=O)(=O)[O-])CCCC2	-16	.	-2	1	16	.
CCOc1ccccc1CNC(=O)c1ccc(NC(=O)C2=CSCCO2)cc1	42	-5	.	-2	-42	.
COc1ccc(CN(C)C(=O)COC(=O)c2c(-c3ccccc3Cl)noc2C)cc1	24	-5	-11	0	-24	.
N#Cc1ncc(Cl)c2ccccc12	.	-12	14	0	.	.
COc1ccc(NC(=O)O[C@@H](C)[C@@H]2CN3CCc4c([nH]c5ccc(-c6ccc(OC)cc6)cc45)[C@@H]3C[C@@H]2N(C)C(=O)Nc2ccc(OC)cc2)cc1	.	0	72*	.	.	72*
COc1ccccc1NC(=O)c1ccccc1S(=O)(=O)c1ccc([N+](=O)[O-])cc1	33	-6	54*	2	-33	-11
CCOC(=O)c1[nH]c(C)c(C(=O)Nc2ccccc2C)c1C	2	30	54*	0	-2	59*
CC(C)CC(N)c1csc(NC(=O)Nc2ccccc2Cc2ccccc2)n1 (configuration not stated)	.	-4	114*	.	.	69*
Cc1cccc(-c2cc3nc4c(c(N5CCOCC5)n3n2)CCCC4)c1	53	.	.	-3	-53	.
O=C(COc1ccccc1Cl)NCCCNC(=O)c1ccco1	.	-6	.	-1	.	.
CCOc1c(Cl)cc(/C=C/C(=O)N(CC)CC(=O)NCc2cccs2)cc1OC	32	2	59*	1	-32	43*
COc1cccc(C(=O)c2c[nH]c(C(=O)NCCCN3CCOCC3)c2)c1	-16	-5	6	0	16	.
SMILES	SR-BI DiI inh	Vif inh	TAG inh	Bfl-1 A1 inh	SR-BI uptake up	TAG conf
O=[N+]([O-])c1ccc(NN=Cc2ccccc2)nc1	17	7	1	.	-17	.
COC(=O)c1ccc(Oc2cc(C)nc(SC)n2)cc1	-1	0	51*	1	1	41*
CN(C)S(=O)(=O)N1CCN(CC(=O)Nc2ccc(F)cc2)CC1	-2	-5	0	0	2	.
O=C(CN(CC1CCCO1)S(=O)(=O)c1ccc(S(=O)(=O)NC2CC2)cc1)Nc1ccccc1 (configuration not stated)	0	-3	51*	1	0	38
CCC(=O)OCC(=O)N=c1sccn1Cc1ccccc1Cl	-1	1	1	1	1	.
CC(C)(C)c1cc(NC(=O)C2(C)CCN2C(=O)C2(c3ccccc3)CCCC2)no1 (configuration not stated)	.	11	53*	.	.	40
CC1CCN(Cc2nnnn2CCCC(=O)NCCc2cnn(C)c2)CC1	-7	-6	.	-1	7	.
CN(Cc1ccc(Cl)cc1)C(=O)CCl	-13	28	52*	-1	13	60*
Fc1ccc(Oc2nc(-c3ccccn3)nc3ccccc23)cc1	.	9	56*	-1	.	42*
CC(SCC(=O)Nc1ccccc1Br)c1nc2ccccc2c(=O)[nH]1 (configuration not stated)	12	13	8	0	-12	.
COc1cc(OC)c2c(-c3ccccc3)cc(=O)oc2c1C(CCN1CCCC(C)C1)c1ccc2c(c1)OCO2 (configuration not stated)	6	-7	69*	0	-6	51*
Cc1c(C#N)c(O)n(CCO)c(=O)c1N=Nc1ccc2c(c1)COC2=O	-18	3	85*	0	18	94*
CCCn1c(=O)[nH]c(=O)c2c1nc(-c1cccs1)n2CCOC	-22	3	9	0	22	.
CCN(CC)S(=O)(=O)c1cc(C)ccc1SC	14	-1	.	-1	-14	.
O[C@@H](c1cc(C(F)(F)F)nc2c(C(F)(F)F)cccc12)[C@H]1CCCCN1	-17	-4	132	2	17	.
O=C(NCC(c1ccc(F)cc1)N1CCOCC1)c1ccc([N+](=O)[O-])o1 (configuration not stated)	-15	2	51*	-1	15	76*
CC12CN(NC(=O)c3ccccc3F)C3(C#N)CC1CCC23C (configuration not stated)	-7	11	10	2	7	.
COc1ccc(-c2ccc(C#N)c(SCC(=O)Nc3sc4c(c3C#N)CCC4)n2)cc1	.	-6	15	1	.	.

Source: PubChem
